Laboratory results as given in ChEMBL document CHEMBL1131139, “Synthesis and antibacterial activity of ketolides (6-O-methyl-3-oxoerythromycin derivatives): a new class of antibacterials highly potent against macrolide-resistant and -susceptible respiratory pathogens” (1998).
Values after ≈ are worked out from the molar mass of the structure shown.

What was measured:
Format in all cases: functional
Staphylococcus aureus [1] = assay: In vitro inhibitory activity against Staphylococcus aureus (011UC4)
In short: (§1)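 Two-fold agar dilution on Mueller-Hinton agar (pH 7.4). Inoculum from overnight plate cultures suspended in Mueller-Hinton broth, adjusted to 10^9 CFU/mL, diluted 1:200 and spotted by multipoint inoculator at about 10^4 CFU/spot. Plates incubated 37 °C for 20 h. MIC taken as lowest concentration with no visible growth.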

Haemophilus influenzae [2] = assay: In vitro inhibitory activity against Haemophilus influenzae (351CB12); in short: as §1
Streptococcus pneumoniae [3] = assay: In vitro inhibitory activity against Streptococcus pneumoniae (EryRc 030SJ1); in short: as §1
Staphylococcus aureus [4] = assay: In vitro inhibitory activity against Staphylococcus aureus (EryRi 011GO25i); in short: as §1
Streptococcus pneumoniae [5] = assay: In vitro inhibitory activity against Streptococcus pneumoniae (032UC1); in short: as §1
Staphylococcus aureus [6] = assay: In vitro inhibitory activity against Staphylococcus aureus (EryRc 011CB20); in short: as §1
Streptococcus pneumoniae [7] = assay: In vitro inhibitory activity against Streptococcus pneumoniae (EryRi 030SJ5i); in short: as §1
Escherichia coli = assay: In vitro inhibitory activity against Escherichia coli (250 UC5); in short: as §1
[8] = tested on: Staphylococcus epidermidis; assay: In vitro inhibitory activity against Staphylococcus epidermidis (EryRi 012GO11i); in short: as §1
Haemophilus influenzae [9] = assay: In vitro inhibitory activity against Haemophilus influenzae (351HT3); in short: as §1
Streptococcus pyogenes = assay: In vitro inhibitory activity against Streptococcus pyogenes (02A1UC1); in short: as §1

MIC (Staphylococcus aureus [1]) [µg/mL] | MIC (Haemophilus influenzae [2]) [µg/mL] | MIC (Streptococcus pneumoniae [3]) [µg/mL] | MIC (Staphylococcus aureus [4]) [µg/mL] | MIC (Streptococcus pneumoniae [5]) [µg/mL] | MIC (Staphylococcus aureus [6]) [µg/mL] | MIC (Streptococcus pneumoniae [7]) [µg/mL] | MIC (Escherichia coli) [µg/mL] | MIC [8] [µg/mL] | MIC (Haemophilus influenzae [9]) [µg/mL] | MIC (Streptococcus pyogenes) [µg/mL] | SMILES
0.6 (≈ 0.857 µM) | 20 (≈ 28.6 µM) | 20 (≈ 28.6 µM) | 2.5 (≈ 3.57 µM) | 20 (≈ 28.6 µM) | 40 (≈ 57.1 µM) | 40 (≈ 57.1 µM) | 40 (≈ 57.1 µM) | 0.6 (≈ 0.857 µM) | 40 (≈ 57.1 µM) | 0.15 (≈ 0.214 µM) | CC[C@H]1OC(=O)[C@H](C)C(=O)[C@H](C)[C@@H](O[C@@H]2O[C@H](C)C[C@H](N(C)C)[C@H]2O)[C@](C)(OC)C[C@@H](C)/C(=N\OCCN2CCCC2)[C@H](C)[C@@H](O)[C@]1(C)O
0.08 (≈ 0.0976 µM) | 1.2 (≈ 1.46 µM) | 0.6 (≈ 0.732 µM) | 0.6 (≈ 0.732 µM) | 0.02 (≈ 0.0244 µM) | 40 (≈ 48.8 µM) | 0.15 (≈ 0.183 µM) | 40 (≈ 48.8 µM) | 0.3 (≈ 0.366 µM) | 5 (≈ 6.1 µM) | 0.04 (≈ 0.0488 µM) | CC[C@H]1OC(=O)[C@H](C)C(=O)[C@H](C)[C@@H](O[C@@H]2O[C@H](C)C[C@H](N(C)C)[C@H]2O)[C@](C)(OC)C[C@@H](C)/C(=N\OC2CCCN(CCCc3ccc(O)cc3)C2)[C@H](C)[C@@H](O)[C@]1(C)O (some centres not stated)
0.6 (≈ 0.84 µM) | 20 (≈ 28 µM) | 20 (≈ 28 µM) | 2.5 (≈ 3.5 µM) | 10 (≈ 14 µM) | 40 (≈ 56 µM) | 40 (≈ 56 µM) | 40 (≈ 56 µM) | 0.6 (≈ 0.84 µM) | 40 (≈ 56 µM) | 0.15 (≈ 0.21 µM) | CC[C@H]1OC(=O)[C@H](C)C(=O)[C@H](C)[C@@H](O[C@@H]2O[C@H](C)C[C@H](N(C)C)[C@H]2O)[C@](C)(OC)C[C@@H](C)/C(=N\OCCN2CCCCC2)[C@H](C)[C@@H](O)[C@]1(C)O
0.15 (≈ 0.223 µM) | 5 (≈ 7.44 µM) | 10 (≈ 14.9 µM) | 5 (≈ 7.44 µM) | 0.02 (≈ 0.0298 µM) | 40 (≈ 59.5 µM) | 40 (≈ 59.5 µM) | 40 (≈ 59.5 µM) | 6 (≈ 8.93 µM) | 10 (≈ 14.9 µM) | 0.04 (≈ 0.0595 µM) | CC[C@H]1OC(=O)[C@H](C)C(=O)[C@H](C)[C@@H](O[C@@H]2O[C@H](C)C[C@H](N(C)C)[C@H]2O)[C@](C)(OC)C[C@@H](C)/C(=N\OC2CCNC2)[C@H](C)[C@@H](O)[C@]1(C)O (some centres not stated)
0.15 (≈ 0.197 µM) | 2.5 (≈ 3.29 µM) | 10 (≈ 13.2 µM) | 0.6 (≈ 0.789 µM) | 0.02 (≈ 0.0263 µM) | 40 (≈ 52.6 µM) | 0.3 (≈ 0.395 µM) | 40 (≈ 52.6 µM) | 0.15 (≈ 0.197 µM) | 5 (≈ 6.58 µM) | 0.04 (≈ 0.0526 µM) | CC[C@H]1OC(=O)[C@H](C)C(=O)[C@H](C)[C@@H](O[C@@H]2O[C@H](C)C[C@H](N(C)C)[C@H]2O)[C@](C)(OC)C[C@@H](C)C(=O)[C@H](C)[C@H]2N(CCN(C)Cc3ccccc3)C(=O)O[C@]12C
0.6 (≈ 0.979 µM) | 5 (≈ 8.16 µM) | 5 (≈ 8.16 µM) | 0.6 (≈ 0.979 µM) | 0.02 (≈ 0.0326 µM) | 40 (≈ 65.3 µM) | 2.5 (≈ 4.08 µM) | 40 (≈ 65.3 µM) | 10 (≈ 16.3 µM) | 5 (≈ 8.16 µM) | 0.04 (≈ 0.0653 µM) | CC[C@H]1OC(=O)[C@H](C)C(=O)[C@H](C)[C@@H](O[C@@H]2O[C@H](C)C[C@H](N(C)C)[C@H]2O)[C@](C)(OC)C[C@@H](C)C(=O)[C@H](C)[C@H]2NC(=O)O[C@@]21C
1.2 (≈ 1.7 µM) | 40 (≈ 56.8 µM) | 40 (≈ 56.8 µM) | 10 (≈ 14.2 µM) | 0.6 (≈ 0.852 µM) | 40 (≈ 56.8 µM) | 20 (≈ 28.4 µM) | 40 (≈ 56.8 µM) | 2.5 (≈ 3.55 µM) | 40 (≈ 56.8 µM) | 0.6 (≈ 0.852 µM) | CC[C@H]1OC(=O)[C@H](C)C(=O)[C@H](C)[C@@H](O[C@@H]2O[C@H](C)C[C@H](N(C)C)[C@H]2O)[C@](C)(OC)C[C@@H](C)/C(=N\OC[C@@H](N)C(=O)OC)[C@H](C)[C@@H](O)[C@]1(C)O
